Measurements as given in ChEMBL document CHEMBL1909575, “Novel natural product-based cinnamates and their thio and thiono analogs as potent inhibitors of cell adhesion molecules on human endothelial cells” (Eur J Med Chem, 2011).
In brackets after ≈: the same amount, converted by molar mass. Activity calls are given as the source filed them. The calls are words filed in the database; no cut-off is given here.

How the values were obtained:
[1] = Cytotoxicity against HUVEC assessed as maximum tolerated dose for >95% cell viability after 24 hrs by MTT assay; format: cell-based; conditions: human, HUVEC cells; read-out: MTD
In short: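 Primary human umbilical vein endothelial cells (mild trypsinization), grown in M-199 with 15% heat-inactivated FCS, endothelial cell growth factor and heparin, 5% CO2. Cells attached overnight, then exposed to compounds or DMSO (0.25%) for 24 h; MTT (5 mg/mL in PBS) 4 h, formazan dissolved in DMSO, absorbance 570 nm. Also checked by trypan blue exclusion. Value is highest concentration giving >95% viability; ≥3 experiments in triplicate.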

HUVEC [2] = experiment: Antiinflammatory activity against TNF-alpha-induced ICAM1 protein expression in HUVEC pretreated for 2 hrs before TNFalpha challenge measured after 16 hrs by whole cell ELISA; format: functional, cell-based; conditions: Homo sapiens
In short: (§1)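 Primary umbilical cord endothelial cells were pre-incubated 2 h with or without compound, then TNF-α (10 ng/mL) for 16 h (ICAM-1, VCAM-1) or 4 h (E-selectin). Whole-cell ELISA: glutaraldehyde fixation, milk block, primary antibody overnight at 4 °C, peroxidase secondary, OPD substrate, A490. IC50 read from %inhibition vs log concentration plots of three independent experiments. Single-level values were taken at the highest concentration giving >95% viability (MTT, 24 h).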

HUVEC [3] = experiment: Antiinflammatory activity against TNF-alpha-induced ICAM1 protein expression in HUVEC at maximum tolerated dose pretreated for 2 hrs before TNFalpha challenge measured after 16 hrs by whole cell ELISA; format: functional, Homo sapiens; in short: as §1
HUVEC [4] = experiment: Antiinflammatory activity against LPS-induced E-selectin protein expression in HUVEC at 2.5 to 20 ug/ml pretreated for 2 hrs before LPS challenge measured after 4 hrs by whole cell ELISA; format: functional, cell-based; conditions: Homo sapiens
In short: (§2)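 Primary human umbilical cord endothelial cells (isolated by mild trypsinization, grown in M-199 with 15% heat-inactivated FCS, endothelial cell growth factor, heparin) pre-incubated 2 h with compound, then LPS ([…]) for 4 h (E-selectin) or 16 h (VCAM-1). Cells fixed with 1.0% glutaraldehyde, blocked with 3.0% milk, primary antibody overnight at 4 °C, peroxidase secondary, o-phenylenediamine substrate at pH 4.5, absorbance 490 nm.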

HUVEC [5] = experiment: Antiinflammatory activity against LPS-induced VCAM-1 protein expression in HUVEC pretreated for 2 hrs before LPS challenge measured after 16 hrs by whole cell ELISA; format: functional, cell-based; conditions: Homo sapiens; in short: as §2
HUVEC [6] = experiment: Antiinflammatory activity against TNF-alpha-induced VCAM-1 protein expression in HUVEC at 20 ug/ml pretreated for 2 hrs before TNFalpha challenge measured after 16 hrs by flow cytometry; format: functional; conditions: Homo sapiens
In short: (§3)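 Endothelial cells were treated ±compound ([…]) for 2 h, then TNF-α (10 ng/mL). E-selectin was read at 4 h, ICAM-1 and VCAM-1 at 16 h. Cells were dislodged, stained with specific or control IgG antibody (30 min, 4 °C) and then FITC anti-mouse IgG. Autofluorescence was subtracted and mean fluorescence intensity taken from three independent experiments.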

HUVEC [7] = experiment: Antiinflammatory activity against TNF-alpha-induced E-selectin protein expression in HUVEC at 20 ug/ml pretreated for 2 hrs before TNFalpha challenge measured after 4 hrs by flow cytometry; format: functional; conditions: Homo sapiens; in short: as §3
HUVEC [8] = experiment: Antiinflammatory activity against TNF-alpha-induced neutrophil adhesion in HUVEC at 2.5 to 20 ug/ml pretreated for 2 hrs before TNFalpha challenge measured after 6 hrs by calorimetric analysis; format: functional, Homo sapiens
In short: (§4)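 A confluent endothelial monolayer was pretreated ±compound for 2 h, then given TNF-α (10 ng/mL) for 6 h. Neutrophils from healthy donor blood (dextran sedimentation, Ficoll-Hypaque, hypotonic RBC lysis; 6 × 10^4/well) were added for 1 h at 37 °C under static conditions. After washing, bound cells were detected with OPD/CTAB/aminotriazole substrate at A490. Mean ± SD of 3 independent experiments.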

HUVEC [9] = experiment: Antiinflammatory activity against TNF-alpha-induced E-selectin protein expression in HUVEC at 2.5 to 20 ug/ml pretreated for 2 hrs before TNFalpha challenge measured after 4 hrs by whole cell ELISA; format: functional, cell-based; conditions: Homo sapiens; in short: as §1
HUVEC [10] = experiment: Antiinflammatory activity against TNF-alpha-induced neutrophil adhesion in HUVEC pretreated for 2 hrs before TNFalpha challenge measured after 6 hrs by calorimetric analysis; format: functional, cell-based; conditions: Homo sapiens; in short: as §4
HUVEC [11] = experiment: Antiinflammatory activity against TNF-alpha-induced VCAM-1 protein expression in HUVEC pretreated for 2 hrs before TNFalpha challenge measured after 16 hrs by whole cell ELISA; format: functional, cell-based; conditions: Homo sapiens; in short: as §1
[12] = Antiinflammatory activity against TNF-alpha-induced VCAM-1 protein expression in HUVEC by ELISA
HUVEC [13] = experiment: Antiinflammatory activity against TNF-alpha-induced ICAM1 protein expression in HUVEC at 20 ug/ml pretreated for 2 hrs before TNFalpha challenge measured after 16 hrs by flow cytometry; format: functional; conditions: Homo sapiens; in short: as §3

Compound | MNTC at 24 h [1] | IC50 (HUVEC [2]) | inhibition (INH) (HUVEC [3]) | also measured
CCOC(=O)CCc1cc(OC)c(OC)c(OC)c1 | 110 µg/mL | 110 µg/mL (≈ 410 µM) | 50% | 
O=C(/C=C/c1ccccc1)Sc1ccccc1 [PHENYL THIOCINNAMATE] | 70 µg/mL | 55 µg/mL (≈ 229 µM) | 65% | 
CCCOC(=S)/C=C/c1cc(OC)ccc1OC | 40 µg/mL | 25 µg/mL (≈ 93.9 µM) | 70% | 
CCSC(=O)/C=C/c1cc(OC)c(OC)c(OC)c1 | 30 µg/mL | 25 µg/mL (≈ 88.5 µM) | 65% | 
CCOC(=S)/C=C/c1cc(OC)c(OC)c(OC)c1 | 20 µg/mL | 10 µg/mL (≈ 35.4 µM) | 95% | inhibition (HUVEC [4]): Active; inhibition (HUVEC [5]): Active; inhibition at 20 µg/mL (HUVEC [6]): > 95%; inhibition at 20 µg/mL (HUVEC [7]): > 95%; inhibition (INH) (HUVEC [8]): >95%; inhibition (HUVEC [9]): Active; inhibition (HUVEC [10]): Dose-dependent effect; inhibition (HUVEC [2]): Dose-dependent effect; inhibition (HUVEC [11]): Dose-dependent effect; IC50 [12]: 0.04 mM; inhibition at 20 µg/mL (HUVEC [13]): > 95%
CCCCCCCCSC(=O)/C=C/c1cc(OC)ccc1OC | 50 µg/mL |  | 30% | 
O=C(/C=C/c1ccccc1)OCc1ccccc1 [BENZYL CINNAMATE] | 70 µg/mL | 70 µg/mL (≈ 294 µM) | 50% | 
CCCOC(=O)/C=C/c1cc(OC)c(OC)c(OC)c1 | 120 µg/mL | 100 µg/mL (≈ 357 µM) | 62% | 
CCCCOC(=O)/C=C/c1ccccc1 [BUTYL CINNAMATE] | 140 µg/mL | 125 µg/mL (≈ 612 µM) | 55% | 
CCCSC(=O)/C=C/c1cc(OC)ccc1OC | 50 µg/mL | 45 µg/mL (≈ 169 µM) | 55% | 
O=C(/C=C/c1ccccc1)SCc1ccccc1 [BENZYL THIOCINNAMATE] | 60 µg/mL |  | 40% | 
CC(=O)Oc1ccccc1C(=O)O [ASPIRIN] |  |  |  | IC50 [12]: 6 mM
CCOC(=S)/C=C/c1cc(OC)ccc1OC | 25 µg/mL | 15 µg/mL (≈ 59.4 µM) | 80% | 
COc1cc(CCC(=O)SCc2ccccc2)cc(OC)c1OC | 60 µg/mL |  | 45% | 
CCCCCCCCSC(=O)/C=C/c1cc(OC)c(OC)c(OC)c1 | 70 µg/mL |  | 46% | 
CCCCCCCCSC(=O)CCc1cc(OC)c(OC)c(OC)c1 | 80 µg/mL |  | 40% | 
CCCSC(=O)/C=C/c1cc(OC)c(OC)c(OC)c1 | 70 µg/mL | 70 µg/mL (≈ 236 µM) | 50% | 
CCCCCCCCOC(=O)/C=C/c1ccccc1 [OCTYL CINNAMATE] | 70 µg/mL |  | 35% | 
COc1cc(/C=C/C(=O)Oc2ccccc2)cc(OC)c1OC | 45 µg/mL |  | 40% | 
CCOC(=O)/C=C/c1ccccc1 [ETHYL CINNAMATE] | 130 µg/mL | 95 µg/mL (≈ 539 µM) | 85% | 
CCOC(=S)/C=C/c1ccccc1 [ETHYL THIONOCINNAMATE] | 50 µg/mL | 22 µg/mL (≈ 114 µM) | 90% | 
CCCCOC(=S)/C=C/c1ccccc1 [BUTYL THIONOCINNAMATE] | 85 µg/mL | 55 µg/mL (≈ 250 µM) | 70% | 
